Experiments:
[1] = target: T1, Protein mono-ADP-ribosyltransferase PARP15 (Homo sapiens, UniProt Q460N3); experiment: (§1) Inhibition of N-terminal His-tagged human PARP15 catalytic domain expressed in Escherichia coli BL21 (DE3) preincubated with 6-a-NAD+ for 5 to 10 mins followed by enzyme addition and measured after 60 mins using NAD+ as substrate byHRP based chemiluminescence assay
T1 sequence (Q460N3 whole entry): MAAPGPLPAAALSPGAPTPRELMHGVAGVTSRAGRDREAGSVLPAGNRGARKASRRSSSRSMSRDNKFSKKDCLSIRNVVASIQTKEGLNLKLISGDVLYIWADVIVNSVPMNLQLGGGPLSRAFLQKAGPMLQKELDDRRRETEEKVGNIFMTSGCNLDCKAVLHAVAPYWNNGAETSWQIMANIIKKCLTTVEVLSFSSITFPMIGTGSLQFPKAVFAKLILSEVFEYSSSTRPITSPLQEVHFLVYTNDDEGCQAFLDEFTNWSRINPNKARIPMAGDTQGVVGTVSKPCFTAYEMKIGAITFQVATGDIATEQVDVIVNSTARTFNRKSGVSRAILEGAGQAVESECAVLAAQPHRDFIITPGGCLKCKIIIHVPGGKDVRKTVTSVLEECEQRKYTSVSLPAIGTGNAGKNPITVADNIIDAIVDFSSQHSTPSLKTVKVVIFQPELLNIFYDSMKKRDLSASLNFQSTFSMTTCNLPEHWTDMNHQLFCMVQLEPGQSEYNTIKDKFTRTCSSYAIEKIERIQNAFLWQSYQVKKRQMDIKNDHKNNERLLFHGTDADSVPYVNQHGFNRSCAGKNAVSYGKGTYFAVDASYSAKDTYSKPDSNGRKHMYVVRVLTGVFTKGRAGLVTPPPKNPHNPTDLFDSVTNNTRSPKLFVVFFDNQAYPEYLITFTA
Procedure, shortened: (§2)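 Plate-based PASTA assay. His6-SRPK2 is captured on nickel-coated wells as the ADP-ribosylation substrate in HEPES pH 7.5 buffer with NaCl, MgCl2 and TCEP. Recombinant PARP is added at 4–400 nM (2×). Inhibitor (0–200 μM) is premixed with 200 μM 6-a-NAD+ (2×) and reacted 60 min at 30 °C. Incorporated label is click-conjugated to biotin-azide and detected with streptavidin-HRP by chemifluorescence (ex 570/em 600). IC50 is the mean of ≥3 independent assays.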

[2] = target: Protein mono-ADP-ribosyltransferase PARP4 (Homo sapiens, UniProt Q9UKK3); experiment: as §1, with “His-tagged recombinant” for “His-tagged”, “PARP4 brct-catalytic” for “PARP15 catalytic”, “domain (369 to 573 residues)” for “domain”; procedure, shortened: as §2
[3] = target: Poly [ADP-ribose] polymerase 1 (Homo sapiens, UniProt P09874); experiment: Inhibition of N-terminal His-tagged full length human PARP1 expressed in Escherichia coli BL21 (DE3) preincubated with 6-a-NAD+ for 5 to 10 mins followed by enzyme addition and measured after 60 mins using NAD+ as substrate byHRP based chemiluminescence assay; procedure, shortened: as §2
[4] = target: Poly [ADP-ribose] polymerase 2 (Homo sapiens, UniProt Q9UGN5); experiment: Inhibition of N-terminal His-tagged full length human PARP2 expressed in Escherichia coli BL21 (DE3) preincubated with 6-a-NAD+ for 5 to 10 mins followed by enzyme addition and measured after 60 mins using NAD+ as substrate byHRP based chemiluminescence assay; procedure, shortened: as §2
[5] = target: T2, Protein mono-ADP-ribosyltransferase PARP11 (Homo sapiens, UniProt Q9NR21); experiment: Inhibition of N-terminal His-tagged full length human PARP11 expressed in Escherichia coli BL21 (DE3) preincubated with 6-a-NAD+ for 5 to 10 mins followed by enzyme addition and measured after 60 mins using NAD+ as substrate byHRP based chemiluminescence assay; procedure, shortened: as §2
T2 sequence (Q9NR21 whole entry): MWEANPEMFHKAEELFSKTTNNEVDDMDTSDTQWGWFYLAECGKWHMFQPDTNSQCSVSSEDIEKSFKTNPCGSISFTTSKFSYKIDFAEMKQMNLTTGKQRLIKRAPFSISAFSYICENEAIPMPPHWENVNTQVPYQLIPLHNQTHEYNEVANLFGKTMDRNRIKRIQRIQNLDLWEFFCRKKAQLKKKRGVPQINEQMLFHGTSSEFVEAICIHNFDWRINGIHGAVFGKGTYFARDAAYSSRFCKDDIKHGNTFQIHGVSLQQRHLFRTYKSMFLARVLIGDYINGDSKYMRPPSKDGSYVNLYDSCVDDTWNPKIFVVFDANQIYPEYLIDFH

Sequence of Protein mono-ADP-ribosyltransferase PARP4 (Q9UKK3 whole entry, the tested form may be a part): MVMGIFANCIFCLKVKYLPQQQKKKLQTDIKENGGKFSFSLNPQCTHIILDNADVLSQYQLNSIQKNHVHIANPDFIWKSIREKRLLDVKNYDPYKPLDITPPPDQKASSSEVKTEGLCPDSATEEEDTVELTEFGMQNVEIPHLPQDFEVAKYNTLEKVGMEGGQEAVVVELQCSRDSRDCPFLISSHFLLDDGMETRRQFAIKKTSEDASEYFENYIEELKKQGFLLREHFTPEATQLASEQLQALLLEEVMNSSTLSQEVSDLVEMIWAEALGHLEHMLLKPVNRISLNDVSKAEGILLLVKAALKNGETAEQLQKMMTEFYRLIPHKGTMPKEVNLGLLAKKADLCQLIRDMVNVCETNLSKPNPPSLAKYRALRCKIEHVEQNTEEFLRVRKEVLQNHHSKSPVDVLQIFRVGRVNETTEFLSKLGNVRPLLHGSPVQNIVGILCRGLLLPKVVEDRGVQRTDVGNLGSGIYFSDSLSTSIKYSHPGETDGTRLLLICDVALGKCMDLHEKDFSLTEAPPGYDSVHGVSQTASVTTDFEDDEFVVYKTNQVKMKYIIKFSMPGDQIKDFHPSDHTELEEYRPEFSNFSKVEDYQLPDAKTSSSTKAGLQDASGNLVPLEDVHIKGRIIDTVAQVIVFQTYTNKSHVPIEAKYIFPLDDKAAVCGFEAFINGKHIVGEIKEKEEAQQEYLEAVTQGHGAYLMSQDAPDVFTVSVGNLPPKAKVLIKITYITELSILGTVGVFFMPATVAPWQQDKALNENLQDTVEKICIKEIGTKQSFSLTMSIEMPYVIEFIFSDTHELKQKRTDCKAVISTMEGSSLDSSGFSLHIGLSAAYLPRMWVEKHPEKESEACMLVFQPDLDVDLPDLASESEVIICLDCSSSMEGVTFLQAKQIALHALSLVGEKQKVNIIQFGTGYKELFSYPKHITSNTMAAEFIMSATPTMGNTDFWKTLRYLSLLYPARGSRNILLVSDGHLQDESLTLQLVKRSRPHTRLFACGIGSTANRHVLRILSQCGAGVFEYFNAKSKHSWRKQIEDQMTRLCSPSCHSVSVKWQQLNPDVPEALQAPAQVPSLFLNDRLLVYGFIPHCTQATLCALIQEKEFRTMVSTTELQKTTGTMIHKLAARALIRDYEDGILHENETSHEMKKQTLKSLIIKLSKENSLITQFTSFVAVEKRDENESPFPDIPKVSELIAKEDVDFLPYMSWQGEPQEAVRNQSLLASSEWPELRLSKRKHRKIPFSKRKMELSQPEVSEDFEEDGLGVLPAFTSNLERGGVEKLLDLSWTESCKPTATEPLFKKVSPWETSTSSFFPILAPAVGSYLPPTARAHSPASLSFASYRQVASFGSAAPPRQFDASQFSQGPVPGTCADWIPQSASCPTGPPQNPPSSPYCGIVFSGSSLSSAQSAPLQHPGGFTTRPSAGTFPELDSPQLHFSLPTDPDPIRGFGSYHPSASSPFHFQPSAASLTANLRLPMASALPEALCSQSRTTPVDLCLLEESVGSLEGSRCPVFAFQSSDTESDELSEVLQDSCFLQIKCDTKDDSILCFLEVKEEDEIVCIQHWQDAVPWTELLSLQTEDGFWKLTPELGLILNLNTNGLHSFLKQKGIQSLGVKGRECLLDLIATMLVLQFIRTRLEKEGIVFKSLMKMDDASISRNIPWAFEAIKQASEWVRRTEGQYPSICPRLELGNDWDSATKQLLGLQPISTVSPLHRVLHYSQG
Sequence of Poly [ADP-ribose] polymerase 1 (P09874 whole entry): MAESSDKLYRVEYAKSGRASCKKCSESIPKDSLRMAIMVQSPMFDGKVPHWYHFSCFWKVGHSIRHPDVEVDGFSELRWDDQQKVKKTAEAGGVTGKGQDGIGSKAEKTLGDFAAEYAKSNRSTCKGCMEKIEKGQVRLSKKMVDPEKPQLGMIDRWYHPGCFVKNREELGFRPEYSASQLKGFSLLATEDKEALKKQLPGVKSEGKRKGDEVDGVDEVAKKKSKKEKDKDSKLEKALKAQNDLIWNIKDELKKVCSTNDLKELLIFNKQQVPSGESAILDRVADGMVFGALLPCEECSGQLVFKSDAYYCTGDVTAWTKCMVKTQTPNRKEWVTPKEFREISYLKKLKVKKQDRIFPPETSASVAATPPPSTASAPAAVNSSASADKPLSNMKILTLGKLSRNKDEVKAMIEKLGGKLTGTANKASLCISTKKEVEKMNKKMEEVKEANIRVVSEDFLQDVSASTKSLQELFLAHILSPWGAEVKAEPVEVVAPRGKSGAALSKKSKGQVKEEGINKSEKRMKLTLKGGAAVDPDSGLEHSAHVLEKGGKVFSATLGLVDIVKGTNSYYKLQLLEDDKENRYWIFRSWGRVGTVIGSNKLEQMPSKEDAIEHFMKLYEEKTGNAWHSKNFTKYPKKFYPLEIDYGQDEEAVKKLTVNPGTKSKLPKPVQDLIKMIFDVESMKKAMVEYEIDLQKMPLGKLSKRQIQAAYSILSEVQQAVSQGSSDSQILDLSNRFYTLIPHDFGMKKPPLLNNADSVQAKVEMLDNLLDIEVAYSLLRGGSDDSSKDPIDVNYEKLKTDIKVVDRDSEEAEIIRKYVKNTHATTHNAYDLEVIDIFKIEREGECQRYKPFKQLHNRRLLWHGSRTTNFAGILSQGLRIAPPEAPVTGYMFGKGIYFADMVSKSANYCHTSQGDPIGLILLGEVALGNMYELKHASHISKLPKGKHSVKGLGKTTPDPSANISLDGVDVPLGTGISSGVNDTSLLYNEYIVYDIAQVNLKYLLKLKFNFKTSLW
Sequence of Poly [ADP-ribose] polymerase 2 (Q9UGN5 whole entry): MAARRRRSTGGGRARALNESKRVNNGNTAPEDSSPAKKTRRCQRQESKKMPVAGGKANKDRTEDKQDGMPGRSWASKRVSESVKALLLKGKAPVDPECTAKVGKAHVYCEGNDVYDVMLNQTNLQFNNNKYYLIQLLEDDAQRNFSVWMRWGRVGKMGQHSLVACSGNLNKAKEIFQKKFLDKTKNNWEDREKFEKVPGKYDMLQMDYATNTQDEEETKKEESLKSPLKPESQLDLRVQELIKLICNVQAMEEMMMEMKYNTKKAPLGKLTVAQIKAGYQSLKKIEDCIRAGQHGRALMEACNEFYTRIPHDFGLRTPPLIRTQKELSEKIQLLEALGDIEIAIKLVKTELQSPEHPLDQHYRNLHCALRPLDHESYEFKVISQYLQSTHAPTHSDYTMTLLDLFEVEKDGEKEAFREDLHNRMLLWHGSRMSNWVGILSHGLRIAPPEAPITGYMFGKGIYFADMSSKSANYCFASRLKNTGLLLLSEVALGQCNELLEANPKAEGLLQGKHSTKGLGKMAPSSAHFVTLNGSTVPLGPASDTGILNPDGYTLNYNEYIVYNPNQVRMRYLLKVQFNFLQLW

`CC#Cc1cc(C)c2nc(CSc3ncccn3)[nH]c(=O)c2c1` was tested, and the IC50 [1] was 3300 nM.

In the case of `Cc1cc(Br)cc2c(=O)[nH]c(CSc3ccc(C(=O)O)cc3)nc12`, the IC50 [2] is reported as 1900 nM.

`Cc1cc(Br)cc2c(=O)[nH]c(CSc3ncccn3)nc12` was tested, and the IC50 [3] was 2500 nM, the IC50 [2] was 800 nM and the IC50 [4] was 2000 nM.

For `Cc1cc(I)cc2c(=O)[nH]c(CSc3ncccn3)nc12`, the IC50 [2] was 2700 nM.

Compound `Cc1cccc2c(=O)[nH]c(CSc3ncccn3)nc12` has an IC50 [4] of 800 nM and an IC50 [5] of 200 nM.

Compound `Cc1cc(C)c2nc(CSc3ncccn3)[nH]c(=O)c2c1` has an IC50 [3] of 100 nM and an IC50 [2] of 500 nM.

Work on `Cc1cc(I)cc2c(=O)[nH]c(CSc3ccc(C(=O)O)cc3)nc12` yielded an IC50 [2] of 800 nM.

Source: ChEMBL document CHEMBL5107944, “Rational design of selective inhibitors of PARP4” (RSC Med Chem, 2021)
